In ChEMBL document CHEMBL1137637, “Quinuclidine derivatives as potential antiparasitics” (Antimicrob Agents Chemother, 2007):
≈ marks a conversion by molar mass, not a printed value.

How the values were obtained:
[1] = tested on: Leishmania donovani; experiment: Antileishmanial activity against Leishmania donovani MHOM/ET/67/L82 axenic amastigotes after 72 hrs by resazurin assay; type: functional, organism-based; conditions: MHOM/ET/67/L82, 72 h
In short: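 L. donovani MHOM/ET/67/L82 amastigotes grown axenically at 37°C in synthetic minimal medium at pH 5.4 with 10% heat-inactivated FBS under 5% CO2. 1 × 10⁵ amastigotes per well with seven threefold dilutions, 30 to 0.041 μg/ml. After 72 h, resazurin added for 2–4 h more. Fluorescence read at ex 536/em 588 nm. IC50 taken from sigmoidal curve. Run in duplicate, with an independent repeat for actives.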

[2] = molecular target: T1, Farnesyltransferase, putative (Leishmania major, UniProt Q4Q5W4); experiment: Inhibition of Leishmania major recombinant squalene synthase expressed in Escherichia coli by liquid scintillation counter
T1 sequence (Q4Q5W4 whole entry): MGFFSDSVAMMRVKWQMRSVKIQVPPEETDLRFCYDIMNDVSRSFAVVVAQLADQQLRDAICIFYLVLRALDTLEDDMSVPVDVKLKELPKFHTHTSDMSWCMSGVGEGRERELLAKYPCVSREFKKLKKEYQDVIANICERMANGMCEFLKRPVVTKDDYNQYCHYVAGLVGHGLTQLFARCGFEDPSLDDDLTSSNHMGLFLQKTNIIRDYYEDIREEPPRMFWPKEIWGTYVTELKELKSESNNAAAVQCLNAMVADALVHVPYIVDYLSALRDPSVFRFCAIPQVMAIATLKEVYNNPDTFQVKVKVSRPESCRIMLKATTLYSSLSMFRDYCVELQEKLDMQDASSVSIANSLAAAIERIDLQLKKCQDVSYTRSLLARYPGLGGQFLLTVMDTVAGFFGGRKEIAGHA
In short: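 Soluble E. coli extract expressing L. major SQS truncated by 16 N-terminal and 40 C-terminal residues. Buffer: 50 mM phosphate pH 7.4, 20 mM MgCl2, 5 mM CHAPS, 1% Tween 80, 10 mM DTT, BSA, 0.25 mM NADPH, and a glucose-6-phosphate/G6PDH regenerating system. Substrate 0.5 μM radiolabelled farnesyl pyrophosphate. Squalene band counted by scintillation. IC50 from hyperbolic plot of five concentrations in duplicate, usually run twice.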

[3] = tested on: Leishmania amazonensis; experiment: Inhibition of sterol biosynthesis in Leishmania mexicana amazonensis promastigotes assessed as reduction in exogenous cholesterol level at 10 uM after 96 hrs by gas-liquid chromatography; type: functional; design: scale not given: the % may be the effect or the level left
In short: (§1)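 L. mexicana promastigotes exposed to compound for 96 h. Total lipids extracted and neutral sterols separated from polar lipids by silicic acid column chromatography. Sterols analysed by TLC and by quantitative capillary gas-liquid chromatography with mass spectrometry. Composition expressed as mass % of free sterols, compared with untreated control.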

[4] = tested on: Trypanosoma cruzi; experiment: Antitrypanosomal activity against trypomastigotes of Trypanosoma cruzi Tulahuen C2C4 containing lacZ gene in rat L6 cells after 4 days by chlorophenol red-beta-D-galactopyranoside/Nonidet assay; type: functional, organism-based; conditions: Tulahuen C2C4, L6, 96 h
In short: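 L-6 rat myoblasts seeded at 2,000 cells/well in RPMI 1640 with 10% FBS and 2 mM L-glutamine. After 24 h, 5,000 T. cruzi Tulahuen C2C4 lacZ trypomastigotes added with serial drug dilution. Incubated at 37°C in 5% CO2 for 4 days. CPRG/Nonidet substrate added and colour read at 540 nm after 2–4 h. IC50 from sigmoidal curve. Duplicate determinations.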

[5] = tested on: L6; experiment: Cytotoxicity against rat L6 cells after 72 hrs by resazurin assay; type: cell-based; conditions: L6, 72 h
In short: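 L-6 cells seeded at 4 × 10⁴ cells/ml in RPMI 1640 with 10% FBS and 2 mM L-glutamine. After 24 h, medium replaced with serial drug dilution and incubated for 72 h at 37°C in 5% CO2. Resazurin added for 2–4 h, fluorescence read at ex 536/em 588 nm. IC50 from sigmoidal curve. Duplicate, with an independent repeat for actives.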

[6] = tested on: Plasmodium falciparum; experiment: Antiplasmodial activity after 48 hrs against chloroquine and pyrimethamine-resistant Plasmodium falciparum K1 in human erythrocytes by [3H]hypoxanthine uptake; type: functional, organism-based
In short: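 P. falciparum K1 in human red cells in RPMI 1640 with 5% Albumax, exposed to serial drug dilutions. Incubated 48 h at 37°C under reduced oxygen, then 0.5 μCi [³H]hypoxanthine per well for 24 h more. Cells harvested onto glass-fibre filters and counted by scintillation. Result expressed as % of untreated control, with IC50 from sigmoidal curve. Duplicate, plus an independent repeat for actives.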

[7] = tested on: Leishmania amazonensis; experiment: Antileishmanial activity against Leishmania mexicana amazonensis promastigotes by trypan blue exclusion method; type: functional, organism-based
In short: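 L. mexicana amazonensis promastigotes cultured in liver infusion-tryptose medium with lactalbumin and 10% FCS at 26°C, unagitated. Cultures started at 2 × 10⁶ cells/ml and drug added at 0.5–1 × 10⁷ cells/ml. Density counted by electronic particle counter and hemocytometer. Viability by trypan blue exclusion. Triplicate growth experiments.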

[8] = tested on: Leishmania amazonensis; experiment: Inhibition of sterol biosynthesis in Leishmania mexicana amazonensis promastigotes assessed as reduction in endogenous episterol level at 10 uM after 96 hrs by gas-liquid chromatography; type: functional; design: scale not given: the % may be the effect or the level left; in short: as §1
[9] = tested on: Leishmania amazonensis; experiment: Inhibition of sterol biosynthesis in Leishmania mexicana amazonensis promastigotes assessed as reduction in endogenous 5-dehydro episterol level at 10 uM after 96 hrs by gas-liquid chromatography; type: functional; design: scale not given: the % may be the effect or the level left; in short: as §1
[10] = tested on: Trypanosoma brucei rhodesiense; experiment: Trypanocidal activity against Trypanosoma brucei rhodesiense STIB 900 bloodstream form after 72 hrs by resazurin assay; type: functional, organism-based; conditions: STIB 900, 72 h
In short: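 T. b. rhodesiense STIB 900 bloodstream forms in MEM with 2-mercaptoethanol and 15% heat-inactivated horse serum, with serial drug dilutions. Incubated 72 h at 37°C in 5% CO2. Resazurin added for 2–4 h more, fluorescence read at ex 536/em 588 nm. IC50 from sigmoidal curve. Duplicate, with an independent repeat for actives.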

[11] = tested on: Leishmania amazonensis; experiment: Inhibition of sterol biosynthesis in Leishmania mexicana amazonensis promastigotes assessed as reduction in endogenous cholesta-5,7,24-trien-3beta-ol level at 10 uM after 96 hrs by gas-liquid chromatography; type: functional; design: scale not given: the % may be the effect or the level left; in short: as §1
[12] = tested on: Leishmania amazonensis; experiment: Inhibition of sterol biosynthesis in Leishmania mexicana amazonensis promastigotes assessed as reduction in endogenous episterol level at 3 uM after 96 hrs by gas-liquid chromatography; type: functional; design: scale not given: the % may be the effect or the level left; in short: as §1
[13] = tested on: Leishmania amazonensis; experiment: Inhibition of sterol biosynthesis in Leishmania mexicana amazonensis promastigotes assessed as reduction in endogenous 5-dehydro episterol level at 3 uM after 96 hrs by gas-liquid chromatography; type: functional; design: scale not given: the % may be the effect or the level left; in short: as §1
[14] = tested on: Leishmania amazonensis; experiment: Inhibition of sterol biosynthesis in Leishmania mexicana amazonensis promastigotes assessed as reduction in exogenous cholesterol level at 3 uM after 96 hrs by gas-liquid chromatography; type: functional; design: scale not given: the % may be the effect or the level left; in short: as §1
[15] = tested on: Leishmania amazonensis; experiment: Inhibition of sterol biosynthesis in Leishmania mexicana amazonensis promastigotes assessed as reduction in exogenous cholesterol level at 1 uM after 96 hrs by gas-liquid chromatography; type: functional; design: scale not given: the % may be the effect or the level left; in short: as §1
[16] = tested on: Leishmania amazonensis; experiment: Inhibition of sterol biosynthesis in Leishmania mexicana amazonensis promastigotes assessed as reduction in endogenous episterol level at 1 uM after 96 hrs by gas-liquid chromatography; type: functional; design: scale not given: the % may be the effect or the level left; in short: as §1
[17] = tested on: Leishmania amazonensis; experiment: Inhibition of sterol biosynthesis in Leishmania mexicana amazonensis promastigotes assessed as reduction in endogenous 5-dehydro episterol level at 1 uM after 96 hrs by gas-liquid chromatography; type: functional; design: scale not given: the % may be the effect or the level left; in short: as §1

Compound	IC50 [1] [µM]	IC50 [2] [µM]	Activity [3] [%]	IC50 [4] [µM]	IC50 [5] [µM]	IC50 [6] [µM]	MIC [7] [µM]	Activity [8] [%]	Activity [9] [%]	IC50 [10] [µM]	Activity [11] [%]	Activity [12] [%]	Activity [13] [%]	Activity [14] [%]	Activity [15] [%]	Activity [16] [%]	Activity [17] [%]
OC[C@@H]1CC2CCN1C[C@@H]2C#Cc1ccc2ccccc2c1 (stereo partly drawn)	22.6	> 1	15.4	4.7	40.1	2.1	> 10	9.6	68.4	1.1	6.6	–	–	–	–	–	–
CCOC(=O)c1ccc(C#CC2(O)CN3CCC2CC3)cc1 (stereo not drawn)	28.7	4.25	–	5.6	171	4	10 (≈ 2.99 µg/mL)	–	–	3.3	>99	9.5	54.6	35.9	–	–	–
Cc1cc(C)cc(C#CC2(O)CN3CCC2CC3)c1 (stereo not drawn)	12.6	> 1	48.2	18.9	175	4.3	10 (≈ 2.55 µg/mL)	11.9	39.9	9.2	–	12	68.4	19.6	–	–	–
CCOC(=O)c1ccc(C#C[C@H]2CN3CCC2C[C@@H]3CO)cc1 (stereo partly drawn)	> 96	> 1	23.6	18.8	55.2	1.1	> 10	11.4	55.5	3.8	9.5	–	–	–	–	–	–
CCCCCCOc1ccc(C#CC2(O)CN3CCC2CC3)cc1 (stereo not drawn)	4.7	–	–	5.6	15.9	0.7	1 (≈ 0.327 µg/mL)	–	–	0.5	–	–	–	>99	20.4	14.6	65
COc1ccc(COc2ccc(C#CC3(O)CN4CCC3CC4)cc2)cc1OC (stereo not drawn)	4.6	–	44.6	13.4	78.7	2	1 (≈ 0.393 µg/mL)	16.6	38.8	3.4	–	14.6	69.8	15.6	–	–	–
C1=C(c2ccc3ccccc3c2)C2CCN1CC2	12.3	> 1	33.8	34.1	101	11	3 (≈ 0.706 µg/mL)	14.2	52	24.2	–	28.9	35.2	35.9	–	–	–
OC1(C#Cc2ccc(OCc3ccccc3)cc2)CN2CCC1CC2 (stereo not drawn)	3.2	–	–	9.6	45	1.9	1 (≈ 0.333 µg/mL)	–	–	1.9	–	–	–	>99	74.6	8.4	17
CC(C)OC(=O)c1ccc(C2=CN3CCC2CC3)cc1	1.1	> 1	–	23	152	14	3 (≈ 0.814 µg/mL)	–	–	7.2	–	25.5	–	74.5	44.4	12.8	42.8
OC1(C#Cc2ccc3cc[nH]c3c2)CN2CCC1CC2 (stereo not drawn)	11.4	> 1	19.9	26.2	> 338	7.1	> 10	17.5	62.6	19.9	–	–	–	–	–	–	–
Oc1ccc(C#CC2(O)CN3CCC2CC3)cc1 (stereo not drawn)	20	> 1	20.1	90.4	> 370	18.7	> 10	15.7	64.2	53	–	–	–	–	–	–	–
